Values after ≈ are worked out from the molar mass of the structure shown. Active and inactive are the calls of the source. The calls are words filed in the database; no cut-off is given here.
Tests used:
COLO 205 = experiment: Cytotoxicity against human COLO205 cells; format: functional, cell-based
[1] = Selectivity for Aurora A over Aurora B
Aurora kinase B = Aurora kinase B (Homo sapiens, UniProt Q96GD4); experiment: Inhibition of Aurora B by ELISA
Procedure, shortened: (§1)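 ELISA on plates coated with GST fusion carrying histone H3 residues 1-15, blocked with 1 mg/mL I-block. Aurora-A or Aurora-B kinase reacted with compound and 30 μM ATP in kinase buffer with 1 μg/mL I-block; stopped after 40 min with 25 mM EDTA. Phosphorylation read with anti-phospho-histone H3 (Ser10) 6G3 mAb. IC50 from triplicate averages.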

MCF7 [2] = experiment: Cytotoxicity against human MCF7 cells; format: functional, cell-based
HCT-116 = experiment: Cytotoxicity against human HCT116 cells after 5 days by celltiter-glo assay; format: functional, cell-based; details: HCT-116, 120 h
Aurora kinase A = target: T1, Aurora kinase A (Homo sapiens, UniProt O14965); experiment: Inhibition of Aurora A by ELISA; procedure, shortened: as §1
T1 sequence (O14965 whole entry): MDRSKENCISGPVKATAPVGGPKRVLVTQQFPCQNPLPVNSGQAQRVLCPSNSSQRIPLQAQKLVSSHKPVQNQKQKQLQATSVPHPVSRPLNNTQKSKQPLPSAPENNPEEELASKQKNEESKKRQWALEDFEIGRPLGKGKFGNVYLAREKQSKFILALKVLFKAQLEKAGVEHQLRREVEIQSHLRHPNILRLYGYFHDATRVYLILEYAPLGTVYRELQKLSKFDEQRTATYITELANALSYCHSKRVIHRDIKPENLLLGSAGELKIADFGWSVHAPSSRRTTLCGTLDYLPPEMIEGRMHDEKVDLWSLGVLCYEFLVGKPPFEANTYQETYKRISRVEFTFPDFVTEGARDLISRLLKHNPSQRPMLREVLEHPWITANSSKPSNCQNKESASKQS

[3] = Clearance in mouse microsome measured per mg of protein; format: ADME, Liver; details: microsomes
MCF7 [4] = experiment: Induction of cell cycle arrest in human MCF7 cells assessed as accumulation at G2/M phase at 10 uM after 24 hrs by immunostaining; format: functional, cell-based
[5] = Clearance in rat hepatocytes measured per 10^6 cells; format: ADME, cell-based, Liver, Hepatocyte
Cytochrome P450 3A4 = Cytochrome P450 3A4 (Homo sapiens, UniProt P08684); experiment: Inhibition of CYP3A4; format: ADME
Sequence of Cytochrome P450 3A4 (P08684 whole entry): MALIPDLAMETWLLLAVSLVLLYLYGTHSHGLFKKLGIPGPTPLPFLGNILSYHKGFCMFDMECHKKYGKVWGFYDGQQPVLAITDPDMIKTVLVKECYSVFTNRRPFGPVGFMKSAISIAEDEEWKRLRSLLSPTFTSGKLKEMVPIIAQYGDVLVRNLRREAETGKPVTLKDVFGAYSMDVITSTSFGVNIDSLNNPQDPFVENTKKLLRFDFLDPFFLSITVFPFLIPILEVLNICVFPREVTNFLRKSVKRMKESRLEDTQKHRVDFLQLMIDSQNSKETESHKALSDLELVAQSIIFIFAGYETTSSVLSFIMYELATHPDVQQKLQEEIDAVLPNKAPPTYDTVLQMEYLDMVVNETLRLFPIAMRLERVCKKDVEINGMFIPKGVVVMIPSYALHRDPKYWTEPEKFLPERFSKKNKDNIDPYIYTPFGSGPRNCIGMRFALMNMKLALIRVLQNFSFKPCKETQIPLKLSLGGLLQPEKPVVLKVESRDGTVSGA

Cytochrome P450 2C9 = Cytochrome P450 2C9 (Homo sapiens, UniProt P11712); experiment: Inhibition of CYP2C9; format: ADME
Sequence of Cytochrome P450 2C9 (P11712 whole entry): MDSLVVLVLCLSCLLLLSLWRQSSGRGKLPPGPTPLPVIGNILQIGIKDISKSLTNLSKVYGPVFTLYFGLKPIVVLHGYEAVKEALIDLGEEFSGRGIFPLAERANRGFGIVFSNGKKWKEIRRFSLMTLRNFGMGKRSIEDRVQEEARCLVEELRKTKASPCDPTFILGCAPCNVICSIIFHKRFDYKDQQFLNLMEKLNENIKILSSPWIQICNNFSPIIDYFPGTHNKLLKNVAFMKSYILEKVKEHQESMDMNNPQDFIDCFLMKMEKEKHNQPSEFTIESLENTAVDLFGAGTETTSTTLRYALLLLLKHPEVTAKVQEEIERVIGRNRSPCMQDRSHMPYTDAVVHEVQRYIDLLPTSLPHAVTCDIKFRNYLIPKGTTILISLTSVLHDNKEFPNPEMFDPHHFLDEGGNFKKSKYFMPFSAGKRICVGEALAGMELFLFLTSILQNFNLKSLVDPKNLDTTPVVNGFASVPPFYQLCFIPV

[6] = Aqueous solubility of the compound; format: physicochemical; details: buffer
[7] = Clearance in human microsome measured per mg of protein; format: ADME; details: microsomes
Cytochrome P450 2D6 = Cytochrome P450 2D6 (Homo sapiens, UniProt P10635); experiment: Inhibition of CYP2D6; format: ADME
Sequence of Cytochrome P450 2D6 (P10635 whole entry): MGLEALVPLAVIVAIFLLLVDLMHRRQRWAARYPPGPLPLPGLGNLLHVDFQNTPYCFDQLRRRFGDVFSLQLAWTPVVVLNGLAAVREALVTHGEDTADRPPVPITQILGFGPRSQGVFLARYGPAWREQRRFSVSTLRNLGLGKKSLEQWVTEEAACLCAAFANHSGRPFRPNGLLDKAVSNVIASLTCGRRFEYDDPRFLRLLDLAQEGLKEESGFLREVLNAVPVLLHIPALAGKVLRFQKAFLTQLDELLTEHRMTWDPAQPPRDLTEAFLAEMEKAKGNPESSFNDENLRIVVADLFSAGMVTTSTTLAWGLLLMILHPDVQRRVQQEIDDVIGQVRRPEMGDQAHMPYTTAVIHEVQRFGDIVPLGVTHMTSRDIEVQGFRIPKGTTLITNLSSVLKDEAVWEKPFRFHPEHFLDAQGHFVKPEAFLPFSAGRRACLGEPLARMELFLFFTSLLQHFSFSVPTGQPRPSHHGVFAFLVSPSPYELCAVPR

hERG (KCNH2) = hERG (KCNH2) (Homo sapiens, UniProt Q12809); experiment: Inhibition of human ERG at 10 uM
Sequence of hERG (KCNH2) (Q12809 whole entry): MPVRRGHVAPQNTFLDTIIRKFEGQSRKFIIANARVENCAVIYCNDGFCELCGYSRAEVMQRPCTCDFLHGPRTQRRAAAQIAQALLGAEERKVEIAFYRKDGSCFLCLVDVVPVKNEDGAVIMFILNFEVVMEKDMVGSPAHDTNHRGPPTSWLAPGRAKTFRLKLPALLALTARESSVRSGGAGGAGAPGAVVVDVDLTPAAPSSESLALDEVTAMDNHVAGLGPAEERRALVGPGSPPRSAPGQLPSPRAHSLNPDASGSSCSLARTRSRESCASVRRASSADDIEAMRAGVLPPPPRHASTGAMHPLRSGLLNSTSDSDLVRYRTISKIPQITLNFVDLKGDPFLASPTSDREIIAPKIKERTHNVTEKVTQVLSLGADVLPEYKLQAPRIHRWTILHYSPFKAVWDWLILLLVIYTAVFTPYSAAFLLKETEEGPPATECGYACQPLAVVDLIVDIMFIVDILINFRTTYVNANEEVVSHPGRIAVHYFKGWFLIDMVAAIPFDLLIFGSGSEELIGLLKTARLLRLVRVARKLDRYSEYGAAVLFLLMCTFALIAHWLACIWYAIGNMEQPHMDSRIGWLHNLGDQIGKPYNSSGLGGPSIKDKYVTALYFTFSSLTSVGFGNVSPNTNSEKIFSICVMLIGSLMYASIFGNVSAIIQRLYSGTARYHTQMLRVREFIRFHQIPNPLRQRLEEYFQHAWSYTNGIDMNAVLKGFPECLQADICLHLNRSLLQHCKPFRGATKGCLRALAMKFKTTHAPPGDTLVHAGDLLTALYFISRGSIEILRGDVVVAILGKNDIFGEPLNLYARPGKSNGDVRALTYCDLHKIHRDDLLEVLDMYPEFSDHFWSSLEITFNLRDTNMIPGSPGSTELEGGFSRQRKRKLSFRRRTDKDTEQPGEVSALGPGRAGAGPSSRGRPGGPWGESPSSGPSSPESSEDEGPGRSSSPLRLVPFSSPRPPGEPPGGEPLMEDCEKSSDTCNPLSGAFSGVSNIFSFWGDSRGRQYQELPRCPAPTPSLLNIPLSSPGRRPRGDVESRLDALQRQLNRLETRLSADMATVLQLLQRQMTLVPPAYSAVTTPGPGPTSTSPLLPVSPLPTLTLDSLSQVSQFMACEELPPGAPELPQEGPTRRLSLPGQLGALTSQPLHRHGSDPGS

Sequence of Aurora kinase B (Q96GD4 whole entry, the tested form may be a part): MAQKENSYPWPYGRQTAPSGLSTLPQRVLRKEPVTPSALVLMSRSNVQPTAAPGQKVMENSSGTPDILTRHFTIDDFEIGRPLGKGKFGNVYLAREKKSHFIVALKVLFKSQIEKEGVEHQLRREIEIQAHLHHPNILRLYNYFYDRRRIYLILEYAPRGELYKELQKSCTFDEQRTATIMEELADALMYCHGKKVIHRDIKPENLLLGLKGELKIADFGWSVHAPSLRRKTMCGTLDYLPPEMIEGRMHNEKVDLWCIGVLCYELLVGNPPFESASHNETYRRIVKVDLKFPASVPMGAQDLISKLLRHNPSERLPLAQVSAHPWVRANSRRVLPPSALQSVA

Row | SMILES | IC50 (COLO 205) | Selectivity ratio [1] | IC50 (Aurora kinase B) | IC50 (MCF7 [2]) | IC50 (HCT-116) | IC50 (Aurora kinase A) | microsomal CLint [3] | Activity (MCF7 [4]) | hepatocyte CLint [5] | IC50 (Cytochrome P450 3A4) | IC50 (Cytochrome P450 2C9) | solubility [6] | microsomal CLint [7] | IC50 (Cytochrome P450 2D6) | inhibition at 10 µM (hERG (KCNH2))
1 | Cc1ccc(-n2nc(Nc3cc(C)[nH]n3)c3ccccc3c2=O)cc1 | 3.6 µM | > 1000 | > 100 µM | > 30 µM | 0.24 µM | 0.023 µM | – | – | – | – | – | – | – | – | –
2 | Cc1cc(Nc2nn(Cc3ccc([N+](=O)[O-])cc3)c(=O)c3ccccc23)n[nH]1 | – | – | 0.93 µM | > 30 µM | 1.4 µM | 0.109 µM | – | – | – | – | – | – | – | – | –
3 | Cc1cc(Nc2n[nH]c(=O)c3ccccc23)n[nH]1 | – | > 1000 | 22 µM | – | – | 0.65 µM | – | – | – | – | – | – | – | – | –
4 | Cc1cccc(-n2nc(Nc3cc(C)[nH]n3)c3ccccc3c2=O)c1 | 3.2 µM | > 1000 | > 100 µM | 2.9 µM | 2.3 µM | 0.024 µM | – | – | – | – | – | – | – | – | –
5 | Cc1cc(Nc2nn(Cc3ccncc3)c(=O)c3ccccc23)n[nH]1 | 13 µM | – | 27 µM | > 30 µM | 20.2 µM | 0.27 µM | – | – | – | – | – | – | – | – | –
6 | Cc1cc(Nc2nn(Cc3ccc(S(C)(=O)=O)cc3)c(=O)c3ccccc23)n[nH]1 | 4.5 µM | – | 34 µM | 4.5 µM | 1.7 µM | 0.056 µM | – | – | – | – | – | – | – | – | –
7 | CC(=O)Nc1ccc(Cn2nc(Nc3cc(C)[nH]n3)c3ccccc3c2=O)cc1 | > 30 µM | – | 15 µM | > 30 µM | 4.2 µM | 0.093 µM | – | – | – | – | – | – | – | – | –
8 | Cc1cc(Nc2nn(Cc3ccc(F)cc3)c(=O)c3ccccc23)n[nH]1 | 17 µM | > 1000 | 69 µM | > 30 µM | 1.4 µM | 0.014 µM | – | – | – | – | – | – | – | – | –
9 | Cc1ccc(-n2nc(Nc3cc[nH]n3)c3ccccc3c2=O)cc1 | – | > 1000 | – | – | – | 1 µM | – | – | – | – | – | – | – | – | –
10 | Cc1cc(Nc2nn(Cc3ccccc3)c(=O)c3ccccc23)n[nH]1 | 4.4 µM | > 1000 | > 100 µM | 12.6 µM | 1.5 µM | – | 28 µL/min/mg | Active | 2.4 µL/min/1e6 cells | > 50 µM | 42 µM | 1.9 µg/mL (≈ 5.73 µM) | 7.4 µL/min/mg | > 50 µM | –
11 | Cc1cc(Nc2nn(C(C)C)c(=O)c3ccccc23)n[nH]1 | 1.7 µM | > 1000 | 30 µM | 1.6 µM | 0.4 µM | 0.035 µM | – | – | – | > 50 µM | > 50 µM | 7 µg/mL (≈ 24.7 µM) | – | > 50 µM | –
12 | Cc1cc(Nc2nn(CC(=O)c3ccccc3)c(=O)c3ccccc23)n[nH]1 | > 30 µM | > 1000 | > 100 µM | > 30 µM | 5.44 µM | 0.071 µM | – | – | – | – | – | – | – | – | –
13 | Cc1cc(Nc2nn(CC(C)C)c(=O)c3ccccc23)n[nH]1 | – | – | 34 µM | 4.2 µM | 1.1 µM | 0.115 µM | – | – | – | – | – | – | – | – | –
14 | COc1cccc(Cn2nc(Nc3cc(C)[nH]n3)c3ccccc3c2=O)c1 | 3.6 µM | > 1000 | 28 µM | > 30 µM | 0.66 µM | 0.036 µM | – | – | – | – | – | – | – | – | –
15 | Cc1cc(Nc2nn(CC(=O)c3ccc(C(F)(F)F)cc3)c(=O)c3ccccc23)n[nH]1 | > 30 µM | > 1000 | > 100 µM | > 30 µM | > 30 µM | 0.72 µM | – | – | – | – | – | – | – | – | –
16 | CC(=O)Nc1ccc(Cn2nc(Nc3cc[nH]n3)c3ccccc3c2=O)cc1 | – | – | 34 µM | > 30 µM | > 30 µM | – | – | – | – | – | – | – | – | – | –

Row | SMILES | IC50 (COLO 205) | Selectivity ratio [1] | IC50 (Aurora kinase B) | IC50 (MCF7 [2]) | IC50 (HCT-116) | IC50 (Aurora kinase A) | microsomal CLint [3] | Activity (MCF7 [4]) | hepatocyte CLint [5] | IC50 (Cytochrome P450 3A4) | IC50 (Cytochrome P450 2C9) | solubility [6] | microsomal CLint [7] | IC50 (Cytochrome P450 2D6) | inhibition at 10 µM (hERG (KCNH2))
17 | Cc1cc(Nc2nn(C)c(=O)c3ccccc23)n[nH]1 | > 30 µM | – | 17 µM | > 30 µM | 5.2 µM | 0.27 µM | – | – | – | – | – | – | – | – | –
18 | Cc1cc(Nc2nn(Cc3cc(F)ccc3F)c(=O)c3ccccc23)n[nH]1 | 3.8 µM | – | > 100 µM | > 30 µM | 0.57 µM | 0.025 µM | – | – | – | – | – | – | – | – | –
19 | Cc1cc(Nc2nn(-c3ccccc3)c(=O)c3ccccc23)n[nH]1 | – | – | – | – | – | – | 15.7 µL/min/mg | – | 2.3 µL/min/1e6 cells | > 50 µM | > 50 µM | 1.2 µg/mL (≈ 3.78 µM) | – | > 50 µM | 20%
20 | COc1ccc(-n2nc(Nc3cc(C)[nH]n3)c3ccccc3c2=O)cc1 | 3.7 µM | – | > 100 µM | 3.6 µM | 0.7 µM | 0.029 µM | – | – | – | – | – | – | – | – | –
21 | Cc1cc(Nc2nn(CC(F)(F)F)c(=O)c3ccccc23)n[nH]1 | – | > 1000 | 15 µM | 4.5 µM | 1.8 µM | 0.066 µM | – | – | – | – | – | – | – | – | –
22 | COc1cccc(C(=O)Cn2nc(Nc3cc(C)[nH]n3)c3ccccc3c2=O)c1 | > 30 µM | > 1000 | 67 µM | > 30 µM | 2.7 µM | 0.1 µM | – | – | – | – | – | – | – | – | –
23 | Cc1cc(Nc2nn(-c3ccc(Cl)cc3)c(=O)c3ccccc23)n[nH]1 | 2.2 µM | > 1000 | > 100 µM | 11.4 µM | 0.82 µM | 0.093 µM | – | – | – | – | – | – | – | – | –
24 | COc1ccc(C(=O)Cn2nc(Nc3cc(C)[nH]n3)c3ccccc3c2=O)cc1 | > 30 µM | > 1000 | > 100 µM | > 30 µM | > 30 µM | 0.067 µM | – | – | – | – | – | – | – | – | –
25 | Cc1cc(Nc2nn(Cc3cccnc3)c(=O)c3ccccc23)n[nH]1 | 4.1 µM | – | 12.7 µM | 13.4 µM | 2.9 µM | 0.017 µM | – | – | – | – | – | – | – | – | –
26 | Cc1cc(Nc2nn(-c3ccc(C(C)(C)C)cc3)c(=O)c3ccccc23)n[nH]1 | – | > 1000 | > 50 µM | 0.78 µM | 0.06 µM | 0.24 µM | – | – | – | – | – | – | – | – | –
27 | Cc1cc(Nc2nn(-c3ccc(F)cc3)c(=O)c3ccccc23)n[nH]1 | 1.6 µM | – | > 100 µM | 1.6 µM | 0.8 µM | 0.037 µM | – | – | – | – | – | – | – | – | –
28 | Cc1cc(Nc2nn(Cc3cc(F)cc(F)c3)c(=O)c3ccccc23)n[nH]1 | 2.3 µM | > 1000 | > 100 µM | 2.6 µM | 0.5 µM | 0.049 µM | – | – | – | – | – | – | – | – | –
29 | COc1ccc(Cn2nc(Nc3cc(C)[nH]n3)c3ccccc3c2=O)cc1 | 4.2 µM | – | 46 µM | > 30 µM | 1.2 µM | 0.032 µM | – | – | – | – | – | – | – | – | –
30 | O=c1c2ccccc2c(Nc2n[nH]c3ccccc23)nn1-c1ccccc1 | – | > 1000 | – | – | – | 14 µM | – | – | – | – | – | – | – | – | –
31 | Cc1cc(Nc2nn(Cc3csc(C)n3)c(=O)c3ccccc23)n[nH]1 | > 30 µM | – | 24 µM | > 30 µM | 4.18 µM | 0.12 µM | – | – | – | – | – | – | – | – | –
